Reference: ChEMBL document CHEMBL1129968, “Synthesis, dopamine transporter affinity, dopamine uptake inhibition, and locomotor stimulant activity of 2-substituted 3 beta-phenyltropane derivatives” (J Med Chem, 1997)
Where “and” joins values, the source holds several entries; their conditions need not be identical. Equal entries are not always repeated.

How the values were obtained:
[1] = target: T1, Sodium-dependent dopamine transporter (Rattus norvegicus, UniProt P23977); test: Displacement of [3H]WIN-35428 from dopamine transporter (DAT) in Rat Caudate Putamen; assay type: tissue-based
Procedure, shortened: (§1)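 Ki is the inhibition constant derived for the unlabeled ligand. Values are the mean ± SEM of three experiments run in triplicate. Compounds were tested as HCl salts unless noted, some as fumarate salts. Data were fitted to single-site versus two-site binding models.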

Mus musculus [2] = species: Mus musculus; test: Stimulation of locomotor activity of Mice; assay type: functional
Procedure, shortened: (§2)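 Mice given drug or saline vehicle, with horizontal activity counts recorded in 10 min periods over a 60 min session. Eight mice per dose, doses in µmol/kg. The dose-response used the first 30 min after injection. ED50 is from the dose-response, and the maximal stimulant effect and time course were also assessed.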

Mus musculus [3] = species: Mus musculus; test: Stimulation of locomotor activity of mice; assay type: functional; procedure, shortened: as §2
Rattus norvegicus [4] = species: Rattus norvegicus; test: Values for substitution for Cocaine in rats Trained to discriminate Cocaine from saline; assay type: functional
Procedure, shortened: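 Read-out is the percentage of responses on the cocaine-appropriate lever, with doses in µmol/kg. Lever selection was counted unreliable below 0.02 responses/s, and a point was dropped if fewer than half of subjects met this rate. Four to six rats per point. ED50 given with 95% confidence limits.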

Rattus norvegicus [5] = species: Rattus norvegicus; test: Compound was evaluated for inhibition of [3H]- dopamine uptake in rat caudate - putamen tissue.; assay type: functional
Procedure, shortened: (§3)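 [3H]dopamine uptake into rat caudate-putamen tissue. IC50 values are the mean ± SEM of three experiments, each run in triplicate. Compounds were tested as HCl salts unless noted, some as fumarate salts.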

Rattus norvegicus [6] = species: Rattus norvegicus; test: Compound was evaluated for inhibition of [3H]- dopamine Uptake in rat caudate - putamen tissue.; assay type: functional; procedure, shortened: as §3
[7] = target: T1, Sodium-dependent dopamine transporter; test: Compound was evaluated for its ability to displace [3H]WIN-35428 from dopamine transporter in rat caudate putamen tissue; assay type: tissue-based
Procedure, shortened: as §1, with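 “Rat caudate-putamen tissue, displacing bound [3H]WIN 35,428. Ki” for “Ki”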

T1 sequence (P23977 whole entry): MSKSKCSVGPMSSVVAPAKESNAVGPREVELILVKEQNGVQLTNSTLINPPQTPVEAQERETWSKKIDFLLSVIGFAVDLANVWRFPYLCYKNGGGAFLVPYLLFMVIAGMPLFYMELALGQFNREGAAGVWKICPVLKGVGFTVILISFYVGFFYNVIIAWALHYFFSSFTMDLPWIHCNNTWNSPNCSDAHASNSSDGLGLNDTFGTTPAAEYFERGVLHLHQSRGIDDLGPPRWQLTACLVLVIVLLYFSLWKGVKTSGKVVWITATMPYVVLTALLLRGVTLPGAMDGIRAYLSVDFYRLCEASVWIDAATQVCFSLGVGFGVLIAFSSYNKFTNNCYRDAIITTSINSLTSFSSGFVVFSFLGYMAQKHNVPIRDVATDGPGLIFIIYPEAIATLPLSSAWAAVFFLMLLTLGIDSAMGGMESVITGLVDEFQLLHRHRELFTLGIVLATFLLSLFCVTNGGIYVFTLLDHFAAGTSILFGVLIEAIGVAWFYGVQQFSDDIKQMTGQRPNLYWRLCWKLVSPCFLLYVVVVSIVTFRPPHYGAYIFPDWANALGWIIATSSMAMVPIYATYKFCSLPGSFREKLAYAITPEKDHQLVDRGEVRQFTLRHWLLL

**Q.** Which Ki [1] does the source give for `COC(=O)/C=C/C1C(c2ccccc2)CC2CCC1N2C` (stereo not given) here?
**A.** 22 nM

**Q.** What about the ED50 (Mus musculus [2]) of the same compound?
**A.** 4.74 µmol/kg

**Q.** And the Max effect (Mus musculus [3])?
**A.** 14996 Counts 10min-1

**Q.** What about the ED50 (Rattus norvegicus [4]) of the same compound?
**A.** 12.8 µmol/kg

**Q.** And the IC50 (Rattus norvegicus [5])?
**A.** 123 nM

**Q.** Which results are given for `COC(=O)CCCCC1C(c2ccccc2)CC2CCC1N2C` (stereo not given)?
**A.** Ki [1]: 30 nM; IC50 (Rattus norvegicus [6]): 130 nM

**Q.** For `CN1C2CCC1C(CCC(=O)c1ccccc1)C(c1ccccc1)C2` (stereo not given), which Ki [1] is on record?
**A.** 28 nM

**Q.** What about the IC50 (Rattus norvegicus [6]) of the same compound?
**A.** 47 nM

**Q.** For `CN1C2CCC1C(CCCc1ccccc1)C(c1ccccc1)C2` (stereo not given), which Ki [1] is on record?
**A.** 16 nM

**Q.** What about the IC50 (Rattus norvegicus [6]) of the same compound?
**A.** 43 nM

**Q.** `COC(=O)/C=C/CCC1C(c2ccccc2)CC2CCC1N2C` (stereo not given) was tested. Which Ki [1] did it give?
**A.** 20 nM

**Q.** And the ED50 (Mus musculus [3])?
**A.** 9.21 µmol/kg

**Q.** What about the Max effect (Mus musculus [3]) of the same compound?
**A.** 17327 Counts 10min-1

**Q.** What about the ED50 (Rattus norvegicus [4]) of the same compound?
**A.** 15 µmol/kg

**Q.** And the IC50 (Rattus norvegicus [6])?
**A.** 203 nM

**Q.** `COC(=O)CCC1C(c2ccccc2)CC2CCC1N2C` (stereo not given) was tested. Which Ki [1] did it give?
**A.** 23 nM

**Q.** And the IC50 (Rattus norvegicus [5])?
**A.** 166 nM

**Q.** With `CN1C2CCC1C(CCCO)C(c1ccccc1)C2` (stereo not given) as the compound, how does the Ki [1] read?
**A.** 11 nM

**Q.** What about the ED50 (Mus musculus [3]) of the same compound?
**A.** 12 µmol/kg

**Q.** What about the Max effect (Mus musculus [3]) of the same compound?
**A.** 20820 Counts 10min-1

**Q.** And the ED50 (Rattus norvegicus [4])?
**A.** 12.9 µmol/kg

**Q.** What about the IC50 (Rattus norvegicus [6]) of the same compound?
**A.** 64 nM

**Q.** What does the source list for `CN1C2CCC1C(/C=C/CO)C(c1ccccc1)C2` (stereo not given)?
**A.** Ki [7]: 26 nM; IC50 (Rattus norvegicus [5]): 159 nM

**Q.** What does the source list for `COC(=O)[C@@H]1C2CC[C@H](C[C@@H]1c1ccccc1)N2C` (single isomer, unassigned)?
**A.** Ki [1]: 33 nM and 314 nM; IC50 (Rattus norvegicus [6]): 373 nM

**Q.** `COC(=O)[C@H]1[C@@H](OC(=O)c2ccccc2)C[C@@H]2CC[C@H]1N2C` [COCAINE] was tested. Which ED50 (Mus musculus [3]) did it give?
**A.** 20.8 µmol/kg

**Q.** And the Max effect (Mus musculus [3])?
**A.** 12518 Counts 10min-1

**Q.** What about the ED50 (Rattus norvegicus [4]) of the same compound?
**A.** 8.74 µmol/kg
